Tests used:
[1] = system: C6; assay: Induction of NGF production in rat C6 cells at 20 uM after 24 hrs by ELISA relative to untreated control; type: functional
Procedure, shortened: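 C6 glioma cells treated at 20 μM for 24 h; NGF released into C6-conditioned medium quantified by ELISA, reported as percentage of untreated control. Means ± SD from three independent experiments run in triplicate; Student's t-test versus control, p < 0.05.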

[2] = Cytotoxicity against rat C6 cells assessed as viable cells at 20 uM after 24 hrs by MTT assay; type: cell-based; conditions: read-out: Activity
Procedure, shortened: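 C6 rat glioma cells exposed to test agent at 20 μM for 24 h; viability read by MTT and expressed as percentage of untreated control. Means ± SD of three independent experiments, each in triplicate; significance versus control by Student's t-test (p < 0.05).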

Structure (SMILES) | Activity [1] [%] | viability at 24 h, 20 µM [2] [%]
C[C@H](CC[C@@]1(O)O[C@H]2C[C@H]3[C@@H]4CC=C5C[C@@H](O[C@@H]6O[C@H](CO)[C@@H](O[C@@H]7OC[C@H](O)[C@H](O)[C@H]7O)[C@H](O)[C@H]6O[C@@H]6O[C@@H](C)[C@H](O)[C@@H](O)[C@H]6O)CC[C@]5(C)[C@H]4CC[C@]3(C)[C@H]2[C@@H]1C)CO[C@@H]1O[C@H](CO)[C@@H](O)[C@H](O)[C@H]1O [COREAJAPONINS A] | 107.2 | 106
COCC(=O)c1ccc(O)cc1 | 105.6 | 99.8
COc1cc(CC[C@@H](O)C[C@@H](O)CCc2ccc(O)c(OC)c2)ccc1O | 120.7 | 102
Oc1cc(O)cc(CCc2ccccc2)c1 [DIHYDROPINOSYLVIN] | 117 | 105
CC(=O)CCc1ccc(O)cc1 [RASPBERRYKETONE] | 106.8 | 101
CO[C@]1(CC[C@@H](C)CO[C@@H]2O[C@H](CO)[C@@H](O)[C@H](O)[C@H]2O)O[C@H]2C[C@H]3[C@@H]4CC=C5C[C@@H](O[C@@H]6O[C@H](CO)[C@@H](O[C@@H]7OC[C@H](O)[C@H](O)[C@H]7O)[C@H](O)[C@H]6O[C@@H]6O[C@@H](C)[C@H](O)[C@@H](O)[C@H]6O)CC[C@]5(C)[C@H]4CC[C@]3(C)[C@H]2[C@@H]1C [COREAJAPONINS B] | 132.9 | 98
NC(=O)NC1NC(=O)NC1=O (centres undefined) [ALLANTOIN] | 102.4 | 100
COc1cc(O)cc(CCc2ccccc2O)c1 [BATATASIN IV] | 106.1 | 95
CCCCO[C@]1(CO)O[C@H](CO)[C@@H](O)[C@@H]1O | 117.5 | 102
COc1cc(O)cc(CCc2ccccc2OC)c1 [STILBOSTEMINN] | 104.6 | 104
CC[C@H](CC[C@@H](C)[C@H]1CC[C@H]2[C@@H]3CC=C4C[C@@H](O)CC[C@]4(C)[C@H]3CC[C@]12C)C(C)C [BETA-SITOSTEROL] | 106.1 | 104
CC1=CC(=O)CC(C)(C)[C@@]1(O)/C=C/[C@@H](C)O [BLUMENOL A] | 122.2 | 101

Source: ChEMBL document CHEMBL1759951, “Furostanol saponins from the rhizomes of Dioscorea japonica and their effects on NGF induction” (Bioorg Med Chem Lett, 2011)
